According to ChEMBL document CHEMBL4033772, “New Class of Antitrypanosomal Agents Based on Imidazopyridines” (ACS Med Chem Lett, 2017):
≈ marks a conversion by molar mass, not a printed value. Calls of active or inactive are those of the source. No cut-off for these calls is given here.

How the values were obtained:
Trypanosoma cruzi [1] = assay: Antitrypanosomal activity against Trypanosoma cruzi Tulahuen amastigotes infected in mouse 3T3 cells after 6 days by beta galactosidase reporter asay; format: functional, cell-based; conditions: NIH3T3, 144 h
[2] = test system: Trypanosoma brucei brucei; assay: Antitrypanosomal activity against Trypanosoma brucei brucei BF427 after 48 hrs by Alamar Blue-based assay; format: functional; conditions: BF427, 48 h
[3] = Cytotoxicity against human CRL8155 cells after 48 hrs by Alamar Blue-based assay; format: cell-based; conditions: CRL8155, 48 h
In short: (§1)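 Cytotoxicity tested against human lymphoblasts CRL-8155 and hepatocytes HepG2. Highest concentration tested was 50 µM.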

HepG2 = assay: Cytotoxicity against human HepG2 cells after 48 hrs by Alamar Blue-based assay; format: cell-based; conditions: HepG2, 48 h; in short: as §1
[4] = Half life in mouse liver microsomes by LC-MS/MS method; format: ADME, microsome
In short: (§2)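 Incubation with mouse liver microsomes, run in duplicate. Testosterone and dextromethorphan included as controls in each assay.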

Liver = assay: Stability of the compound in mouse liver microsomes assessed as compound remaining by LC-MS/MS method; format: ADME, microsome; in short: as §2
[5] = Solubility of the compound in PBS at pH 7.4 at 50 uM after overnight incubation by LC-MS/MS method; format: physicochemical
In short: (§3)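 Solubility measured at pH 7.4, 6.5 and 2.0.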

[6] = Solubility of the compound in PBS at pH 6.5 at 50 uM after overnight incubation by LC-MS/MS method; format: physicochemical; in short: as §3
[7] = Solubility of the compound in HCl at pH 2.0 at 50 uM after overnight incubation by LC-MS/MS method; format: physicochemical; in short: as §3
[8] = Protein binding in Swiss Webster mouse plasma assessed as drug recovery at 2 uM by LC-MS/MS analysis; format: ADME, cell-free; conditions: read-out: Drug recovery
In short: (§4)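 Plasma protein binding measured in 100% mouse plasma, giving % recovery and % fraction unbound. Propranolol control included in every experiment.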

[9] = Fraction unbound in Swiss Webster mouse plasma at 2 uM by LC-MS/MS analysis; format: ADME, cell-free; in short: as §4
[10] = Selectivity ratio of EC50 for Trypanosoma cruzi Tulahuen amastigotes to EC50 for Trypanosoma brucei brucei BF427; format: functional
[11] = Drug level in Swiss Webster mouse brain at 5 mg/kg, ip after 1 hr by LC-MS/MS analysis; format: ADME, organism-based; conditions: read-out: Drug uptake
In short: (§5)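 Mice in groups of three got a single 5 mg/kg ip dose. Animals were sacrificed 1 h postdose, and brain and plasma were collected for analysis. Brain:plasma ratio was calculated from the mean concentrations.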

[12] = Plasma concentration in Swiss Webster mouse at 5 mg/kg, ip after 1 hr by LC-MS/MS analysis; format: ADME, organism-based; in short: as §5
[13] = Ratio of drug level in Swiss Webster mouse brain to plasma at 5 mg/kg, ip measured after 1 hr by LC-MS/MS analysis; format: ADME, organism-based; conditions: read-out: BPR; in short: as §5
[14] = Cmax in Swiss Webster mouse at 50 mg/kg, po by LC-MS/MS analysis; format: ADME, organism-based; set-up: dose 50 mg/kg, route oral; conditions: in vivo
In short: (§6)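 Oral single dose of 50 mg/kg to mice (n=3). Blood sampled at time points up to 24 h. Cmax and AUC reported as average ± SEM.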

[15] = AUC in Swiss Webster mouse at 50 mg/kg, po by LC-MS/MS analysis; format: ADME, organism-based; conditions: in vivo; in short: as §6
Trypanosoma cruzi [16] = assay: Antitrypanosomal activity against bioluminescent PpyRE9h expressing Trypanosoma cruzi Tulahuen […] infected subcutaneously in BALB/c mouse assessed as suppression of Trypanosoma cruzi infection at 50 mg/kg, po twice daily for 5 days measured after 6 weeks by IVIS imaging analysis; format: functional, organism-based
In short: (§7)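 Balb/c mice infected SC on day 0 with 2x10^4 T. cruzi Tulahuen trypomastigotes expressing red-shifted luciferase (PpyRE9h). Oral dosing at 50 mg/kg twice daily on days 7-11 post-infection. D-luciferin (120 mg/kg) injected SC, mice anesthetized and imaged by IVIS 10-15 min later, at time points out to 42 days. Mice observed for toxicity.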

[17] = Plasma concentration in BALB/c mouse subcutaneously infected with bioluminescent PpyRE9h expressing Trypanosoma cruzi Tulahuen […] at 50 mg/kg, po twice daily measured 1 hr post seventh dose; format: ADME, organism-based
In short: (§8)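 Infected Balb/c mice on the twice-daily 50 mg/kg oral regimen. Tail blood collected at the 7th dose, immediately before and 1 h and 6 h after administration (n=3).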

[18] = Plasma concentration in BALB/c mouse subcutaneously infected with bioluminescent PpyRE9h expressing Trypanosoma cruzi Tulahuen tryptomastigotes at 50 mg/kg, po twice daily measured 6 hrs post seventh dose; format: ADME, organism-based; in short: as §8
Mus musculus = assay: Toxicity in BALB/c mouse infected with bioluminescent PpyRE9h expressing Trypanosoma cruzi Tulahuen […] at 50 mg/kg, po twice daily for 5 days measured after 6 weeks; format: organism-based; conditions: in vivo, 1008 h; in short: as §7
[19] = Plasma concentration in BALB/c mouse subcutaneously infected with bioluminescent PpyRE9h expressing Trypanosoma cruzi Tulahuen […] at 50 mg/kg, po twice daily measured immediately before seventh dose
Trypanosoma cruzi [20] = assay: Antitrypanosomal activity against bioluminescent PpyRE9h expressing Trypanosoma cruzi Tulahuen […] infected subcutaneously in BALB/c mouse assessed as suppression of Trypanosoma cruzi infection at 100 mg/kg, po qd administered for 5 days measured after 6 weeks by IVIS imaging analysis; format: functional, organism-based

SMILES	EC50 (Trypanosoma cruzi [1]) [nM]	EC90 (Trypanosoma cruzi [1]) [nM]	EC50 [2] [nM]	EC90 [2] [nM]	EC50 [3] [µM]	EC50 (HepG2) [µM]	further results
O=C(Nc1ccn2cc(-c3ccc(F)c(F)c3)nc2c1)c1cccnc1Cl	7340	> 20000	> 20000	> 20000	> 50	> 50	
O=C(Nc1ccn2cc(-c3cccs3)nc2c1)N1CC[C@H](F)C1	2680	3920	1000	2670	> 50	> 50	
O=C(Nc1ccn2cc(-c3cccc(F)c3F)nc2c1)N1CC[C@H](F)C1	940	1360	180	920	> 50	> 50	half-life [4]: > 60 min; Stability (Liver): 86.3%; solubility at 50 µM [5]: 6.4 µM (≈ 2.31 µg/mL); solubility at 50 µM [6]: 6.8 µM (≈ 2.45 µg/mL); solubility at 50 µM [7]: 53.1 µM (≈ 19.1 µg/mL); recovery at 2 µM [8]: 68.4%; fraction unbound at 2 µM [9]: 0.026
O=C(Nc1ccc2nc(-c3ccc(F)c(F)c3)cn2c1)N1CC[C@H](F)C1	9940	> 20000	> 20000	> 20000	> 50	> 50	
COc1ccc2c(c1)[C@]13CCCC[C@@H]1[C@H](C2)N(C)CC3 [DEXTROMETHORPHAN]							half-life [4]: 1.11 min
O=C(Nc1ccn2cc(-c3cccc(F)c3F)nc2c1)N1CCCCC1	1000	1580	720	870	> 50	> 50	
O=C(Nc1ccn2cc(-c3cccc(F)c3F)nc2c1)N1CCCC1	1020	1610	580	2760	> 50	> 50	
O=C(Nc1ccn2cc(-c3ccc(F)c(F)c3)nc2c1)N1CCCC1	2240	2570	320	730	> 50	> 50	Ratio EC50 [10]: 7
O=C(Nc1cc2nc(-c3ccc(F)c(F)c3)cn2cn1)N1CC[C@H](F)C1	90	150	20	50	> 50	> 50	half-life [4]: > 60 min; Stability (Liver): 96%; solubility at 50 µM [5]: 2.1 µM (≈ 0.759 µg/mL); solubility at 50 µM [6]: 2.4 µM (≈ 0.867 µg/mL); solubility at 50 µM [7]: 1.6 µM (≈ 0.578 µg/mL); recovery at 2 µM [8]: 56.1%; fraction unbound at 2 µM [9]: 0.099; concentration at 1 h [11]: 1120 nM; concentration at 1 h [12]: 1.31 µM; Kp at 1 h [13]: 0.856; Cmax [14]: 5.7 µM; AUC [15]: 59.8 µM·h; Activity (Trypanosoma cruzi [16]): Active; concentration at 1 h [17]: 9 µM; concentration at 6 h [18]: 5.8 µM; Activity (Mus musculus): Non-Toxic; concentration at 0 hr [19]: 4.8 µM
CC(C)NCC(O)COc1cccc2ccccc12 (centres undefined) [PROPRANOLOL]							recovery at 2 µM [8]: 75.7%; fraction unbound at 2 µM [9]: 0.114
O=C(Nc1ccn2cc(-c3nccs3)nc2c1)N1CC[C@H](F)C1	> 20000	> 20000	> 20000	> 20000	> 50	> 50	
O=C(Cn1ccnc1[N+](=O)[O-])NCc1ccccc1 [BENZNIDAZOLE]	690	1360					Activity (Trypanosoma cruzi [20]): Active
N=C(N)c1ccc(OCCCCCOc2ccc(C(=N)N)cc2)cc1 [PENTAMIDINE]			2.16	6.13			
O=C(Nc1ccn2cc(-c3cccc(F)c3)nc2c1)N1CC[C@H](F)C1	710	880	160	820	29.7	> 50	half-life [4]: > 60 min; Stability (Liver): 84.5%; solubility at 50 µM [5]: 49.7 µM (≈ 17 µg/mL); solubility at 50 µM [6]: 43.8 µM (≈ 15 µg/mL); solubility at 50 µM [7]: 52 µM (≈ 17.8 µg/mL); recovery at 2 µM [8]: 68.5%; fraction unbound at 2 µM [9]: 0.03
O=C(Nc1ccn2cc(-c3cccc(F)c3)nc2c1)N1CCCC1	2950	6010	730	880	> 50	> 50	
O=C(Nc1ccn2cc(-c3ccccc3)nc2c1)N1CCCCC1	2750	12300	2510	4200	> 50	> 50	
O=C(Nc1ccn2cc(-c3ccc(F)c(F)c3)nc2c1)N1CCCCC1	2840	4400	1200	1750	47.4	> 50	
Cn1nc(C(C)(C)C)cc1C(=O)Nc1cc2nc(-c3ccc(F)c(F)c3)cn2cn1	170	640	6990	> 20000	14.5	> 50	half-life [4]: 60 min; Stability (Liver): 47.1%; solubility at 50 µM [5]: 2.7 µM (≈ 1.11 µg/mL); solubility at 50 µM [6]: 7.6 µM (≈ 3.12 µg/mL); solubility at 50 µM [7]: 1.3 µM (≈ 0.534 µg/mL); recovery at 2 µM [8]: 73.3%; fraction unbound at 2 µM [9]: 0.007
O=C(Nc1ccn2cc(-c3ccccc3)nc2c1)N1CC[C@H](F)C1	1080	1730	620	770	44.6	> 50	
Cc1noc(C)c1C(=O)Nc1ccn2cc(-c3ccc(F)c(F)c3)nc2c1	9060	> 20000	> 20000	> 20000	> 50	> 50	
C[C@]12CC[C@H]3[C@@H](CCC4=CC(=O)CC[C@@]43C)[C@@H]1CC[C@@H]2O [TESTOSTERONE]							half-life [4]: 5.68 min
Cn1nc(C(C)(C)C)cc1C(=O)Nc1ccn2cc(-c3ccc(F)c(F)c3)nc2c1	570	1520	710	> 20000	> 50	> 50	
O=C(Nc1ccn2cc(-c3ccccc3)nc2c1)N1CCCC1	4460	6440	2230	3270	36	> 50	
CCN(CC)CCCC(C)Nc1c2ccc(Cl)cc2nc2ccc(OC)cc12 (centres undefined) [QUINACRINE]					4.23		
O=C(Nc1ccn2cc(-c3ccc(F)c(F)c3)nc2n1)N1CC[C@H](F)C1	2530	> 20000	> 20000	> 20000	> 50	> 50	solubility at 50 µM [6]: 42 µM (≈ 15.2 µg/mL); recovery at 2 µM [8]: 49%; fraction unbound at 2 µM [9]: 0.081
O=C(Nc1ccn2cc(-c3ccc(F)c(F)c3)nc2c1)c1cccnc1	6270	> 20000	6300	> 20000	> 50	> 50	
O=C(Nc1ccn2cc(-c3ccc(F)c(F)c3)nc2c1)N1CC[C@H](F)C1	390	600	160	310	35.3	> 50	half-life [4]: > 60 min; Stability (Liver): 100%; solubility at 50 µM [5]: 32.8 µM (≈ 11.8 µg/mL); solubility at 50 µM [6]: 49.9 µM (≈ 18 µg/mL); solubility at 50 µM [7]: 45.9 µM (≈ 16.5 µg/mL); recovery at 2 µM [8]: 64.5%; fraction unbound at 2 µM [9]: 0.04; concentration at 1 h [11]: 550 nM; concentration at 1 h [12]: 4.84 µM; Kp at 1 h [13]: 0.114
O=C(Nc1ccn2cc(-c3cccc(F)c3)nc2c1)N1CCCCC1	3100	4530	970	1480	> 50	> 50	
